# Data published in ChEMBL document CHEMBL1142233, “Treatment of diabetes and atherosclerosis by inhibiting fatty-acid-binding protein aP2” (2007).
# Calls of active or inactive are those of the source. The calls are words filed in the database; no cut-off is given here.
# Assays:
# Mus musculus [1] = assay: Attenuation of fatty infiltration of liver in ob/ob mouse at 40 mg/kg/day, po; type: functional, organism-based
# Summary of the method: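 Male ob/ob mice given daily oral gavage for 6 weeks starting at 8 weeks of age. Liver sections stained with haematoxylin and eosin; n = 6 per group.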
# [2] = Reduction of TNF expression mouse aP2-/-R macrophage cells (re-expression of aP2) relative to control; type: functional, cell-based
# Summary of the method: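 Mouse aP2⁺/⁺ and aP2-reconstituted aP2⁻/⁻ macrophage lines were grown in RPMI with FBS or 5% LPDS, with inhibitor in DMSO or vehicle. Mcp-1, Il1β, Il6 and Tnf mRNA were measured by SYBR Green qRT-PCR (annealing at 58 °C, 50 cycles), normalized to 18s rRNA and then to untreated cells. Mean ± s.e.m.; at least triplicate.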
# Mus musculus [3] = assay: Effect on glucose level in 5-week old apoE -/- C57BL/6J mouse fed on western diet and 15 mg/kg/day, po drug simultaneously in 5-11 week early intervention study; type: functional
# Summary of the method: (§1)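 Male Apoe−/− mice on western diet (21% fat, 0.21% cholesterol) from 4–5 weeks of age. Oral gavage for 6 weeks from age 5 or 12 weeks; vehicle 10% 1-methyl-2-pyrrolidone, 5% cremophor EL with ethanol in water. Blood taken after 6 h fast before and after treatment. Glucose by meter; insulin by ELISA; lipids and glycerol colorimetric.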
# Mus musculus [4] = assay: Effect on adiponectin level in 5-week old apoE-/- C57BL/6J mouse fed on western diet and 15 mg/kg/day, po drug simultaneously in 5-11 week early intervention study; type: functional; summary of the method: as §1
# [5] = Decrease in MCP1 production in mouse aP2-/-R macrophage cells (re-expression of aP2) after 24 hrs; type: functional, cell-based
# Summary of the method: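 Immortalized mouse macrophage lines (aP2−/−R re-expressing aP2) kept 24 h in RPMI plus 5% LPDS with inhibitor 0–25 μM in DMSO. MCP-1 in supernatant measured by ELISA and expressed relative to inhibitor-free cells of each line. At least triplicate.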
# Mus musculus [6] = assay: Effect on insulin level in 5-week old apoE-/- C57BL/6J mouse fed on western diet and administered with 15 mg/kg/day, po drug at 12 week in 12-18 week late intervention study; type: functional; summary of the method: as §1
# Mus musculus [7] = assay: Effect on insulin level in 5-week old apoE-/- C57BL/6J mouse fed on western diet and 15 mg/kg/day, po drug simultaneously in 5-11 week early intervention study; type: functional; summary of the method: as §1
compound,measurement,setting,value
CCc1c(-c2ccccc2)c(-c2ccccc2)nn1-c1ccccc1-c1cccc(OCC(=O)O)c1,Activity,Mus musculus [1],Active
same,Activity,[2],Active
same,Activity,Mus musculus [3],133.2 mg/dL
same,Activity,Mus musculus [4],8.59 µg/mL
same,Activity,[5],Active
same,Activity,Mus musculus [6],2.19 ng/mL
same,Activity,Mus musculus [7],0.5 ng/mL
